Experimental findings from ChEMBL document CHEMBL3112557, “Heteroarylureas with spirocyclic diamine cores as inhibitors of fatty acid amide hydrolase” (Bioorg Med Chem Lett, 2014) are described below.

The source made the active and inactive calls. The rule behind the calls is not given here.

Series [1] deals with T1, Fatty-acid amide hydrolase 1 (Homo sapiens) (UniProt O00519).
T1 sequence (whole entry): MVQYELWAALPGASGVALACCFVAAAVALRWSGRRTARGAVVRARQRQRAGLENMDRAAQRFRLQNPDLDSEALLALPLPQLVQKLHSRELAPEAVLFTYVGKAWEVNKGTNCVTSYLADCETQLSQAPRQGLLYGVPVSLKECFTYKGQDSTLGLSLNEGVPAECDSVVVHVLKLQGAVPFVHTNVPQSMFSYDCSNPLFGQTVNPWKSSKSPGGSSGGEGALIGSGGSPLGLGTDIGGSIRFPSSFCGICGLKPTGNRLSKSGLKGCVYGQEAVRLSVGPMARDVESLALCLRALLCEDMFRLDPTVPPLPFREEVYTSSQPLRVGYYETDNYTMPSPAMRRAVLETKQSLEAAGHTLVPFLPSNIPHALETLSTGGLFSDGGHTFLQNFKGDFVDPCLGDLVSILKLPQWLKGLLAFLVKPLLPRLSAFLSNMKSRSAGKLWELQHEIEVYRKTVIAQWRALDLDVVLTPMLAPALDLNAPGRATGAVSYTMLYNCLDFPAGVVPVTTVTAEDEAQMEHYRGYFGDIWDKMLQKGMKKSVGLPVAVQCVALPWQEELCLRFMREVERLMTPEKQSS
Description: Irreversible binding affinity to FAAH (unknown origin) assessed as lack of enzymatic activity at 120 nM at room temperature after 24 hrs by dialysis assay. In outline: (§1)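 Enzyme with inhibitor was dialysed for 24 h (overnight), in parallel at 4 °C and at room temperature. FAAH activity was measured before and after dialysis and expressed as % activity of vehicle control. Lack of recovered activity after dialysis was read as irreversible binding. Reference inhibitors were a reversible binder and a slow-off substrate.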

Series [2] deals with T1, Fatty-acid amide hydrolase 1 (Homo sapiens). In words: Irreversible binding affinity to FAAH (unknown origin) assessed as lack of enzymatic activity at 120 nM at 4 degC after 24 hrs by dialysis assay. Summed up:
as §1

For series [3] the target is unchanged. In words: Irreversible binding affinity to FAAH (unknown origin) assessed as lack of enzymatic activity at 100 nM at room temperature after 24 hrs by dialysis assay. In outline:
as §1

The target is the same in series [4]. In words: Irreversible binding affinity to FAAH (unknown origin) assessed as lack of enzymatic activity at 100 nM at 4 degC after 24 hrs by dialysis assay. Summed up: as §1
The subject of series [5] is Rattus norvegicus. In words: Analgesic activity in rat Chung model of neuropathic pain at 20 mg/kg, po. Format: functional, organism-based. On the set-up: dose 20 mg/kg. Summed up:
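Rats dosed orally at 20 mg/kg in water (vehicle water, 2 mL/kg); n=6 per group; positive control dosed p.o. at 60 mg/kg (n=3); significance assessed overall at p < 0.05.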

Series [6] deals with Rattus norvegicus. Description: Ex vivo inhibition of FAAH in Sprague-Dawley rat assessed as residual activity at 20 mg/kg, po after 0.5 to 4 hrs. Format: functional. Summed up: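 Oral 20 mg/kg in water, n=3 rats; brains taken at 30 min, 1 h and 4 h post-dose and ex vivo FAAH activity expressed as % of vehicle control; AEA, OEA and PEA levels measured at 4 h versus controls.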

The next series concerns Brain. Description: Drug uptake in Sprague-Dawley rat brain at 20 mg/kg, po. Set-up: dose 20 mg/kg, route oral. The settings on record: in vivo. The format is ADME, organism-based. Summed up:
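Single 20 mg/kg oral dose in water, n=3 rats; brain and plasma compound levels (µM) measured over 0–4 h post-dose.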

In series [7] the target is T2, Fatty-acid amide hydrolase 1 (Rattus norvegicus, UniProt P97612).
T2 sequence (P97612 whole entry): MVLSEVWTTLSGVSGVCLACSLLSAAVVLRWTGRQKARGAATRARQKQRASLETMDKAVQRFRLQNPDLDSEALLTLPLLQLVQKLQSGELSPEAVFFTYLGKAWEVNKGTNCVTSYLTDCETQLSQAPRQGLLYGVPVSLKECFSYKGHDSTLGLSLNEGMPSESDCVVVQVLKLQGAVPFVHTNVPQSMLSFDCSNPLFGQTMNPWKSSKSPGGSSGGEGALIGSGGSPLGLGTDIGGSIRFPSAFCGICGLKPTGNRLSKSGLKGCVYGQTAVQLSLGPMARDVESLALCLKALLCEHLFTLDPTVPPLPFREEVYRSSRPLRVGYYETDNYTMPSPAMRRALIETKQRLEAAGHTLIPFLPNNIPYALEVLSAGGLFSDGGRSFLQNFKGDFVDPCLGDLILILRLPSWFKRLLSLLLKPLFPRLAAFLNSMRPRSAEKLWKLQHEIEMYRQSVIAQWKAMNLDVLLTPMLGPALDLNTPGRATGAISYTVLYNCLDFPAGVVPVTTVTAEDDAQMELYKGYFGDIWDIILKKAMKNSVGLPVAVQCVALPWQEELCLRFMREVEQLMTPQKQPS
In words: Inhibition of rat FAAH after 60 mins. In outline: (§2)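 Enzyme preincubated with compound for 60 min before activity read-out; values n ≥ 3 ± SEM.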

The target in series [8] is T3, Fatty-acid amide hydrolase 1 (Homo sapiens, UniProt O00519).
T3 sequence (O00519 whole entry): T1 sequence (whole entry)
Description: Inhibition of human FAAH after 60 mins. In outline:
as §2

Series [9] deals with Rattus norvegicus. In words: Ex vivo inhibition of FAAH in Sprague-Dawley rat assessed as increase in OEA level at 20 mg/kg, po after 4 hrs relative to control; values are per cent of control.
The subject of series [10] is Rattus norvegicus. Description: Ex vivo inhibition of FAAH in Sprague-Dawley rat assessed as increase in PEA level at 20 mg/kg, po after 4 hrs relative to control; values are per cent of control.
For series [11], the system named is Rattus norvegicus. Description: Ex vivo inhibition of FAAH in Sprague-Dawley rat assessed as increase in AEA level at 20 mg/kg, po after 4 hrs relative to control; values are per cent of control.

Take `O=C(Nc1cnccc1Cl)N1CC2(CCN(Cc3cccc(Oc4ccc(Cl)cc4)c3)CC2)C1`: the outcome (in series [1]; in series [2]; in series [3]; in [4]; with Rattus norvegicus [5]) was Active. The Activity with Rattus norvegicus [6] is less than 10%. Further, the Drug uptake entry in the series with Brain was “Active”. Also, the results for the IC50 in series [7] and in series [8] were 9 nM and 8 nM, respectively. The results for the level, % of control at 20 mg/kg in the series with Rattus norvegicus [9], in the series on Rattus norvegicus [10] and with Rattus norvegicus [11] were 500%, 700% and 150%, respectively.
